From PubChem BioAssay
TAAR1 antagonist = human TAAR1 antagonists, primary screen, Fluo-8 calcium fluorescence, CHO RD-HGA16 cells; Trace amine-associated receptor 1 (Homo sapiens), Q96RJ0; inhibition, % at 3 µM; AID 624466, 2012; antagonist; hit rate 1.5% among 360,000;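 active = inhibition above a per-plate cutoff, the mean inhibition of test compounds on that plate plus 3 SD, cut at about 49% in these data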;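 note: 0% = DMSO plus EC80 beta-PEA response and 100% = DMSO alone without agonist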
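Test system: CHO RD-HGA16 cells bearing hTAAR1 | Reagent: β-PEA, EC80 | Compound dosing: 3 µM, single point | Schedule: Dye loading 75 min at 37 °C, then 30 min room temperature | Signal: Calcium fluorescence with Fluo-8 | Evaluation: Percent inhibition of PEA-evoked calcium signal, max/basal emission ratio | Control set: DMSO-only wells and EC80 β-PEA-stimulated wells | Repeats: Singlicate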
TAAR1 ag = human TAAR1 agonists, primary screen, Fluo-8 calcium fluorescence, CHO RD-HGA16 cells. vehicle wells 0%, saturating PEA agonist 100%. hit rate 0.99% among 360,000. Trace amine-associated receptor 1 (Homo sapiens), Q96RJ0. activation, % at 3 µM;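 active = activation above the mean activation of all test compounds in the run plus 3 SD, cut at about 38% in these data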
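Benchmarks: low control DMSO, high control PEA (EC100); System: CHO RD-HGA16 cells carrying human TAAR1 plus Gα16; Detection: Fluo-8 fluorescence, 5 s baseline then 140 s kinetic read; Schedule: 17-24 h plating, Fluo-8 75 min 37 °C, 30 min RT; Read-out basis: % activation from peak over basal fluorescence ratio, DMSO-to-PEA scaled.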
CHO parental Ca = ATP-evoked calcium signal inhibitors, parental CHO, primary screen, counter-screen for OX1R antagonist project, cell-based, fluorescence, Fluo-8 calcium dye; parental CHO-K1, ATP-induced calcium, Fluo-8 fluorescence; inhibition, % at 5.6 µM; hit rate 0.63% among 330,000;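 active = inhibition above that plate's mean sample inhibition plus 3 SD, cut at about 26% in these data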;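 note: 0% = ATP-challenged DMSO wells and 100% = DMSO wells without ATP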
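test system = CHO parental line | reagent = ATP stimulus | measured by = intracellular calcium via Fluo-8 no-wash fluorescent dye | control set = ATP and no-ATP DMSO wells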
OX1R antag-1 = antagonists of human orexin 1 receptor (OX1R). hit rate 1.8% among 330,000. AID 485270, 2010. Orexin/Hypocretin receptor type 1 (Homo sapiens), O43613. inhibition, % at 6.6 µM. OX1R-expressing cells, FRET antagonist read-out; in the data active = inhibition mostly above about 38%, no sharp cut-off; inactive = mostly below about 40%;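 note: 0% = agonist challenge alone and 100% = reference antagonist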
Target sequence (O43613 whole entry, looked up): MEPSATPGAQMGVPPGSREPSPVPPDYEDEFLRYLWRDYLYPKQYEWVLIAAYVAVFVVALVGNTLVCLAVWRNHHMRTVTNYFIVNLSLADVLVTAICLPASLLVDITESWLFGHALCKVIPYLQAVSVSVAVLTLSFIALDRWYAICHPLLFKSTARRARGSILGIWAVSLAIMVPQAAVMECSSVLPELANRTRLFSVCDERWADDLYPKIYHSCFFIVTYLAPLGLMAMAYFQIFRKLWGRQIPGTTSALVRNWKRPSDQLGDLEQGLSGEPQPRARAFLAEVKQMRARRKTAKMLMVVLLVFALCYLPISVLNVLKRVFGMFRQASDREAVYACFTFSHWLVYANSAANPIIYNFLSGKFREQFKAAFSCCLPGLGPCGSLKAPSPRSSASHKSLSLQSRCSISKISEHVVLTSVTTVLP
OX1R antag-2 = OX1R (HCRTR1) antagonists, primary screen, fluorescence, CHO/OX1R cells, Fluo-8 calcium, orexin A; Orexin/Hypocretin receptor type 1 (Homo sapiens), O43613; AID 434989, 2010; inhibition, % at 5 µM; Fluo-8 calcium fluorescence; hit rate 0.43% among 330,000;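 active = inhibition above its plate's threshold, mean inhibition of all tested compounds on the plate plus 3 SD, cut at about 37% in these data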;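 note: 0% = orexin A challenge wells and 100% = SB-334867-A antagonist wells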
GPR7 antagonist = GPR7 receptor antagonists, primary screen, cell-based, fluorescence, single concentration; Neuropeptides B/W receptor type 1 (Homo sapiens), P48145; GPR7-expressing cells, fluorescence antagonist assay; inhibition, % at 4.4 µM; hit rate 1.1% among 290,000; in the data active = inhibition above about 16%, passing the limit was not always enough;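 note: cells stimulated with the agonist NPW; 0% = agonist with vehicle and 100% = vehicle without agonist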
An asterisk follows results filed as active; / = no result shown. Only some compounds are listed: those with a hit (about 4.6% of all), similar ones and a draw of the others.

SMILES | TAAR1 antagonist | TAAR1 ag | CHO parental Ca | OX1R antag-1 | OX1R antag-2 | GPR7 antagonist
CCOC(=O)C1(CCCc2ccccc2)CCN(C(=O)c2cnn(CC)c2)CC1 | -5 | 10 | 1 | 1 | -13 | -8
Cc1ccc(C)n1-c1ccc(N2CCOCC2)c(Br)c1 | 0 | 9 | -11 | 10 | -10 | 7
COC(=O)[C@H](CCSC)NC(=O)Cn1cnc2c(OCc3ccccc3)ncnc21 | -17 | 11 | -18 | -5 | 0 | /
COc1ccc(OCc2nn3c(Cn4cnc5ccccc54)nnc3s2)cc1 | 7 | 12 | -9 | 8 | 4 | -8
CCCOc1ccc(CCCN=C(N)N)cc1Cl | -3 | 2 | -8 | -2 | -2 | -8
CN(c1ccccc1)S(=O)(=O)c1cccc(NC(=O)Cn2cnc3ccccc3c2=O)c1 | 9 | 7 | -16 | 34 | -18 | -6
CC(=O)c1ccc(N2CCN(S(=O)(=O)c3ccc4c(c3)CC(=O)N4)CC2)cc1 | -22 | 2 | 11 | 6 | -9 | -6
CC(C(=O)Nc1ccc(Br)cc1)N(C)CC(=O)NCc1ccco1 (stereo not drawn) | 7 | 5 | -8 | -6 | -21 | /
COc1cccc(C(O)c2nc(-c3cccc(C(C)C)c3)cs2)c1 (stereo not drawn) | 24 | 0 | / | / | / | /
CC(=O)NNC(=O)CN1C(=O)/C(=C/c2ccccc2)SC1=S | -27 | 4 | -13 | 51 | -18 | 21*
CCOC(=O)CCCCC(=O)c1[nH]c(=O)[nH]c1CSc1nnc2c3ccccc3n(C(C)C)c2n1 | 1 | -2 | -47 | 19 | -33 | -2
CCCc1cc(=O)oc2cc(C)cc(OCC(=O)NCc3ccncc3)c12 | -7 | 1 | -15 | 27 | -21 | -7
O=C(Nc1ccncc1)c1ccc(Cl)c(S(=O)(=O)N2CCc3ccccc32)c1 | 63* | 15 | 44* | 50* | 34 | /
CCCCN(C)C(=O)c1sc(=O)n(Cc2ccccc2C#N)c1C | -2 | 0 | / | / | / | /
C/C=C(\C)C(=O)O[C@H](c1cc2ccc(=O)oc2cc1OC)[C@@H](O)C(C)(C)O | 3 | 6 | -6 | -2 | -16 | /
CCN(CC(=O)Nc1ccc(Br)cc1)C(=O)Cc1cccc(F)c1 | 5 | 3 | -20 | 49* | -9 | -3
COc1ccc(-c2[nH]nc3nc(N4CCN(C(=O)c5ccoc5)CC4)cc(C(F)(F)F)c23)cc1 | 49* | 5 | / | / | / | /
O=C(Oc1cccc(C(=S)N2CCOCC2)c1)c1cccc([N+](=O)[O-])c1 | -1 | 12 | -12 | 17 | -19 | -1
OC(CNCCc1ccc(C(F)(F)F)cc1)COc1ccc2ccccc2c1 (stereo not drawn) | 10 | 29 | 48* | -5 | 15 | 0
CCCCCn1c(CNC(=O)c2cccs2)nc2ccccc21 | 0 | 0 | 22 | 56* | 7 | -14
CCN(c1ccccc1)C1(O)C(=O)c2ccccc2C1=O | 13 | 3 | -2 | 12 | -14 | 20*
O=C1c2ccccc2S(=O)(=O)c2cc(C(=O)N3CCN(c4ccccc4)CC3)ccc21 | 15 | 10 | -9 | 32 | -4 | /
Cc1cc(C(C)(C)C)oc1C(=O)N(CC(=O)NC1CCCC1)c1ccc(F)cc1 | 15 | 35 | -9 | 54* | 0 | 16
Cc1ccc(Oc2nnc(-c3cccs3)c3ccccc23)cc1C | -2 | -1 | 40* | 6 | -6 | 1
O=C(Nc1nnc(C2CC2)s1)c1ccc(Cl)c(S(=O)(=O)N2CCc3ccccc3C2)c1 | 57* | 10 | 0 | 30 | 10 | -5
SMILES | TAAR1 antagonist | TAAR1 ag | CHO parental Ca | OX1R antag-1 | OX1R antag-2 | GPR7 antagonist
CN(C)CCCNC(=S)NCC(c1ccc(Cl)cc1Cl)c1c[nH]c2ccccc12 (stereo not drawn) | 40 | 13 | 43* | 2 | 39* | 75*
O=C(Nc1ccc(OCc2ccccc2)cc1)c1ccccc1 | -3 | 1 | -4 | 21 | -14 | -13
O=C(Nc1cccc(O)c1)c1ccc(NC(=O)c2cccs2)cc1 | 52* | 8 | -5 | 44 | 2 | -5
CCn1c(C)nc2cc(C(=O)NNC(=O)CCC3CCCC3)ccc21 | -19 | 8 | -13 | 7 | -12 | -8
COc1ccc(-c2oc3ncn(CCN4CCOCC4)c(=N)c3c2-c2ccc(OC)cc2)cc1 | 8 | 3 | -16 | 38* | -16 | 1
CCN(CC(=O)Nc1c(F)cccc1F)C(=O)Cc1csc(-c2ccccc2)n1 | -6 | 10 | -30 | 63* | -10 | /
Cc1nc2ccccc2c2c1CC(C(C)(Cl)Br)O2 (stereo not drawn) | -19 | 6 | 51* | 44 | 16 | 18
NS(=O)(=O)c1ccc(NC(=O)COC(=O)C23CC4CC(CC(C4)C2)C3)cc1 | 7 | 5 | 5 | 3 | 2 | -1
CCOC(=O)c1c(C)n(C)c2cc(CN(C)C)c(O)c(S(=O)(=O)c3ccccc3)c12 | -17 | 3 | -9 | 7 | -5 | -18
CN(C)c1ccc(C=C2SC(=S)N(Cc3ccco3)C2=O)cc1 | 53* | 44* | / | / | / | /
CCN(CC)C(=O)CN1C(=O)/C(=C/c2ccccc2)SC1=S | -27 | 7 | -12 | 15 | -29 | 1
Cc1ccccc1OCCn1c(C)nc2ccccc21 | 32 | 4 | 35* | 22 | 38 | 4
N#C/C(=C\c1ccc(C(=O)O)cc1)S(=O)(=O)c1cc(Br)ccc1Br | 15 | 0 | -2 | 8 | -3 | -8
CC1CC(C)CN(CCCNC(=O)C2CCN(c3ncnc4c3sc3cccc(F)c34)CC2)C1 (stereo not drawn) | / | / | -28 | 55* | -5 | 0
O=C(O)c1ccccc1C(=O)c1ccc(F)c(F)c1 | 0 | 3 | / | / | / | /
COc1ccc(Cl)cc1NC(=O)CSc1nnc(Cc2ccc(C)cc2)c(=O)[nH]1 | -19 | 1 | -5 | 50* | -15 | /
CC1C=CCC2C(=O)N(c3cccc(C(=O)Nc4ccc(Br)cc4)c3)C(=O)C12 (stereo not drawn) | 50* | 4 | -14 | 22 | -6 | 2
CN(C)C1=NC[C@H](Cc2ccccc2)N1CCC1CCCC1 | 8 | 6 | -15 | 20 | -20 | /
CC(=O)Nc1ccc(S(=O)(=O)N(Cc2cccnc2)Cc2cc3ccccc3[nH]c2=O)cc1 | 61* | 12 | 2 | 18 | -1 | -7
Cc1ccc(S(=O)(=O)N2CCCCC2)cc1NC(=O)c1cncc(Br)c1 | -7 | 6 | / | / | / | /
CN(CCOc1ccc(-c2ccn(S(=O)(=O)c3c(Cl)cccc3Cl)n2)cc1)c1ccccn1 | 5 | 3 | -8 | 12 | -20 | -2
